Measured values published in PMC5365239 (Chemical Science, 2016).

Experiments:
OVCAR5 cells = test: MTS cytotoxicity assay after CuAAC reaction / GSH depletion; assay type: cell-based, human; settings: low concentration (20 μM) BSO
Method in brief: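 HPG-incorporated OVCAR5 cells were exposed 10 min to CuAAC reaction mixtures. They were then returned to RPMI-1640 for 24 hours before viability was read by MTS assay. For GSH depletion, cells were first held 24 hours in RPMI-1640 containing 20 μM BSO before HPG incorporation.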

cellular GSH = test: Cellular GSH concentration by LC-ESI-MS/MS after NEM alkylation; assay type: cell-based, human; settings: OVCAR5, 20 μM BSO
Method in brief: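 Adherent OVCAR5 cells held in RPMI-1640 with 20 μM BSO for 24 hours before HPG incorporation. Cellular GSH was alkylated with NEM and then quantified by LC-ESI-MS/MS.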

[1] = Cu^I-ligand dissociation constant, competition assay with bicinchoninic acid; assay type: binding; settings: read-out: Dissociation constant (KD) of Cu^I-ligand; BCA competition assay

Compound	Cytotoxicity of GSH depletion (in words) (OVCAR5 cells)	Cellular GSH concentration (cellular GSH; 24 h) [µM]	Reduction of the cellular GSH level (cellular GSH; 24 hours) [%]	Kd [1] [nM]
CCCCS(=N)(=O)CCC(N)C(=O)O (stereo not shown) [BSO, buthionine sulfoximine]	No cytotoxicity	4.9 ± 0.4	99.7	–
N[C@@H](CCC(=O)N[C@@H](CS)C(=O)NCC(=O)O)C(=O)O [GSH, reduced glutathione]	–	–	–	0.031
